Measurements published in paper PMC6468299 (Nucleic Acids Research, 2019).
Marks after values point to notes of the source that are not given here.

How the values were obtained:
Type in all cases: biochemical
[1] = target: DNA polymerase β (Pol-β) (Homo sapiens, UniProt P06746); experiment: DNA polymerase inhibition assay, Pol-β; details: 1 h, 3H-dTTP incorporation
Method in brief: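 Reactions contained 25 μM each dATP/dCTP/dGTP, 25 nM TTP plus 1 μCi ³H-TTP, 160 nM template/primer, and serially diluted test nucleotide (0–200 μM). Incubation was 1 h at 37°C. DNA was TCA-precipitated, washed and counted; inhibition was taken from reduced incorporation. ddNTPs served as positive control.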

[2] = target: T1, human mitochondrial DNA polymerase γ (Pol-γ exo-mutant) (Homo sapiens, UniProt P54098, D198A/E200A); experiment: Pol-γ primer extension
T1 sequence (P54098 26-1239 D198A/E200A limits assumed): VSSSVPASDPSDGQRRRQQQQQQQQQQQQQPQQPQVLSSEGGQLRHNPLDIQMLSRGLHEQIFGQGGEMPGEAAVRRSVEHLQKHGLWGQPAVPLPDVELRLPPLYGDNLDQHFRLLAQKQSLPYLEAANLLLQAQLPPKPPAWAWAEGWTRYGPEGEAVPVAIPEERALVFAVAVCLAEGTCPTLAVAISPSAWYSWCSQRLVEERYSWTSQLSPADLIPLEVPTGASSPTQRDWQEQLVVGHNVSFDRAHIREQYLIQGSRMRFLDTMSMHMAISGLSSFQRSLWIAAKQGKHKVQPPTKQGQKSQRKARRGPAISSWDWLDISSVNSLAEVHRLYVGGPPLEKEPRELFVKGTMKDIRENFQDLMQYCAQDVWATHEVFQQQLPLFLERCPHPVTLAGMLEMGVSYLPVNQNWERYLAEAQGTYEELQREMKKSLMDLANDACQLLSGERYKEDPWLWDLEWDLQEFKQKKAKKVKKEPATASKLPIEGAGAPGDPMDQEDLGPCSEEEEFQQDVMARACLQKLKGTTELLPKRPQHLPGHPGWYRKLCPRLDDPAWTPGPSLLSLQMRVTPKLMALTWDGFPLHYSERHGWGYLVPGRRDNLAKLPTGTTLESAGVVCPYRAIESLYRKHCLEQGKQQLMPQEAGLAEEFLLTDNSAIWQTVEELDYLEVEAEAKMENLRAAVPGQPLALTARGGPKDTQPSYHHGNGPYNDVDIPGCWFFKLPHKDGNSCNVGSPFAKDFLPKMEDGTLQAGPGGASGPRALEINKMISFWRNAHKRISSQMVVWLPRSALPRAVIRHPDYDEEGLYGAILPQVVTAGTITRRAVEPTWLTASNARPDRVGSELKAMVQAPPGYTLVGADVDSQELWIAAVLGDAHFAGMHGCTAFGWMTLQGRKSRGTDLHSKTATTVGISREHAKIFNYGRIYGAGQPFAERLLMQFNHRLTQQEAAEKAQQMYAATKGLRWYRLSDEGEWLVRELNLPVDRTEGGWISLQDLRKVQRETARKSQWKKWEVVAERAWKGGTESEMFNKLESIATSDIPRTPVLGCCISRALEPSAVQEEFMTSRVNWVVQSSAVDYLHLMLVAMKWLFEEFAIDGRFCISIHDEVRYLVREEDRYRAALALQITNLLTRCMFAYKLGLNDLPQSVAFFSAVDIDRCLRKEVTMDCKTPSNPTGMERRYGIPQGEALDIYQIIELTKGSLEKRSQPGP
Method in brief: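 Exonuclease-deficient human Pol-γ (40 units) was used with 100 nM DNA template and 100 nM Atto-425-labelled 14-mer DNA primer. Substrate was 1 mM dNTP or 2′-F-NTP, or mixtures 100:1 to 1:100 (1:1 both 1 mM). Products were separated by fluorescence IEX-HPLC (ex 436/em 485 nm) at pH 11. Products under 1.0% peak area were called not detected.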

[3] = target: Human mitochondrial RNA polymerase (POLRMT) (Homo sapiens, UniProt O00411); experiment: POLRMT primer extension
Method in brief: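 Reactions contained 200 nM DNA template, 25 nM Atto-425-labelled 12-mer RNA primer and 300 nM human POLRMT. Substrate was 1 mM NTP or 2′-F-NTP, or mixtures from 100:1 to 1:100 (1:1 both 1 mM). Products were resolved by fluorescence anion-exchange HPLC (ex 436/em 485 nm, pH 11 NaBr gradient). Products under 1.0% peak area were called not detected.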

[4] = target: T2, Pol-γ (exo- mutant) (Homo sapiens, UniProt P54098, D198A/E200A); experiment: Non-obligate chain termination assay; details: for chain elongation with analog in excess over dTTP: analog 1 μM at 10-fold (FIAU-TP also 100-fold) excess over dTTP; for chain elongation with analog substituted for dTTP: analog 1 μM, no dTTP; for effect on chain elongation in the presence of native dTTP: dTTP 1 μM, analog at 0.01, 0.1 or 1 μM, 37°C, 10 min
T2 sequence (P54098 26-1239 D198A/E200A limits assumed): T1 sequence (P54098 26-1239 D198A/E200A limits assumed)
Method in brief: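 A 23-mer DNA primer was 5′-end labelled with γ-³²P ATP and annealed to a 50-mer template. Extension required reading through nine consecutive template adenosines. Reactions used 10 units exonuclease-deficient human Pol-γ, with test analogue (0.01–1 μM) alone or with dTTP, plus native dATP/dCTP/dGTP, for 10 min at 37°C. Samples were stopped with loading dye, heated 100°C 5 min, run on 12% urea PAGE and phosphorimaged.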

Sequence of Human mitochondrial RNA polymerase (POLRMT) (O00411 42-1230): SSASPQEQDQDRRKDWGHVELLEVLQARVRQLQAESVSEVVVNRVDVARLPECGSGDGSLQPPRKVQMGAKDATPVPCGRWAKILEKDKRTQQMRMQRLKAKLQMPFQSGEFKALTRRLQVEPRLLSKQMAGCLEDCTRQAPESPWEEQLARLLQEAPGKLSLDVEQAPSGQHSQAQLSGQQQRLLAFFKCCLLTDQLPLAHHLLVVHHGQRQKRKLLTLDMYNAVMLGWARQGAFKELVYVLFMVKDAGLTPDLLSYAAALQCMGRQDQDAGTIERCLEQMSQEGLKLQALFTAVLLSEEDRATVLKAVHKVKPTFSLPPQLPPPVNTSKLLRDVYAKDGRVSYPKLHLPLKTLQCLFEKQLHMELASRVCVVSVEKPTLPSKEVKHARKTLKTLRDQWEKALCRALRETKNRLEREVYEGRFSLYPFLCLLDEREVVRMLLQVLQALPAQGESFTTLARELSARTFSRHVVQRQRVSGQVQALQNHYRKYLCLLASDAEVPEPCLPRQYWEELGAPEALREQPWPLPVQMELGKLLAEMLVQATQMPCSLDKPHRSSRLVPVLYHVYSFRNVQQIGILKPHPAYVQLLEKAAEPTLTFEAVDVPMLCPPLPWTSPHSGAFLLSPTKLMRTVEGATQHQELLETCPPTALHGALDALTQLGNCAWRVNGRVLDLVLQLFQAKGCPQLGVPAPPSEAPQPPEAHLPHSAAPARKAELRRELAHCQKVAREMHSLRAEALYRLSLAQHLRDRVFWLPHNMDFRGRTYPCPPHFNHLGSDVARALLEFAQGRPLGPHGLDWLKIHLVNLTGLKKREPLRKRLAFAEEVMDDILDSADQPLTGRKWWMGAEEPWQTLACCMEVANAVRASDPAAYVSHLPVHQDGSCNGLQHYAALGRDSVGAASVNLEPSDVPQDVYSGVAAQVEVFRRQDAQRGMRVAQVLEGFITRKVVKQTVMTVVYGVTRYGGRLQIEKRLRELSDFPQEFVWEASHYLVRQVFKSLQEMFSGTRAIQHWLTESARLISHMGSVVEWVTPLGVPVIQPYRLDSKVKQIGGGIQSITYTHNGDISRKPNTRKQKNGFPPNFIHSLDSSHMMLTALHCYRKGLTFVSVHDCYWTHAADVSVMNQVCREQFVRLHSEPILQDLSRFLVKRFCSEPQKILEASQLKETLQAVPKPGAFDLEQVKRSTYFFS

Row | IC50 [1] | IC90 [1] | % 2′-F product ([2]; F only) | % Native product ([2]; Native only (no 2′-F-NTP)) | % Native product ([2]; Native:F ratio 1:1) | % Native product ([2]; Native:F ratio 1:10) | % 2′-F product ([2]; Native:F ratio 1:100) | % Native product ([2]; Native:F ratio 1:100) | % 2′-F product ([3]; F only) | % Native product ([3]; Native only (no 2′-F-NTP)) | % Native product ([3]; Native:F ratio 1:1) | % Native product ([3]; Native:F ratio 1:10) | % Native product ([3]; Native:F ratio 1:100) | Structure (SMILES) | % 2′-F product ([2]; Native:F ratio 1:1) | % 2′-F product ([2]; Native:F ratio 1:10) | % 2′-F product ([3]; Native:F ratio 1:1) | % 2′-F product ([3]; Native:F ratio 1:10) | % 2′-F product ([3]; Native:F ratio 1:100) | chain elongation with analog in excess over dTTP [4] | chain elongation with analog substituted for dTTP [4] | also measured
1 | 175 µM | > 200 µM | 94.2^a % | 95.9^a % | 96.3^a % | 97.1^a % | 17.6^b % | 79.8^b % | 42.6^a % | 69.2^a % | 67.8^a % | 63.5^a % | 51.4^a % | Nc1ncnc2c1ncn2[C@@H]1O[C@H](COP(=O)(O)OP(=O)(O)OP(=O)(O)O)[C@@H](O)[C@H]1F [2′-F-ATP] | ND (not detected (integration peak area <1.0%)) | ND (not detected (integration peak area <1.0%)) | ND (not detected (integration peak area <1.0%)) | ND (not detected (integration peak area <1.0%)) | ND (not detected (integration peak area <1.0%)) | – | – | –
2 | > 200 µM | > 200 µM | 73.9^a % | 89.2^a % | 85.0^a % | 88.9^a % | 23.7^b % | 56.0^b % | 78.9^a % | 95.0^a % | 96.4^a % | 83.4^a % | 69.2^b % | Nc1nc2c(ncn2[C@@H]2O[C@H](COP(=O)(O)OP(=O)(O)OP(=O)(O)O)[C@@H](O)[C@H]2F)c(=O)[nH]1 [2′-F-GTP] | ND (not detected (integration peak area <1.0%)) | ND (not detected (integration peak area <1.0%)) | ND (not detected (integration peak area <1.0%)) | ND (not detected (integration peak area <1.0%)) | 8.9^b % | – | – | –
3 | 91.6 µM | > 200 µM | 87.3^a % | 83.3^a % | 83.8^a % | 90.0^b % | 7.6^b % | 80.1^b % | 31.8^a % | 40.8^a % | 32^a % | 45.3^a % | 35.6^a % | O=c1ccn([C@@H]2O[C@H](COP(=O)(O)OP(=O)(O)OP(=O)(O)O)[C@@H](O)[C@H]2F)c(=O)[nH]1 [2′-F-UTP] | ND (not detected (integration peak area <1.0%)) | 2.9^b % | ND (not detected (integration peak area <1.0%)) | ND (not detected (integration peak area <1.0%)) | ND (not detected (integration peak area <1.0%)) | the presence of dTTP reduced the elongation defect | weak smear of elongated species with very little full-length product | effect on chain elongation in the presence of native dTTP [4]: essentially no impact on chain elongation
4 | 0.37 µM | 5.56 µM | 94.4^a % | 98.3^a % | 91.7^b % | – | 82.7^b % | – | 21.0^a % | 34.6^a % | 25.1^a % | 25.4^a % | 24.10^b % | O=c1[nH]c(=O)n([C@@H]2O[C@H](COP(=O)(O)OP(=O)(O)OP(=O)(O)O)[C@@H](O)[C@@H]2F)cc1I [FIAU-TP, fialuridine triphosphate, reference compound] | 4.5^b % | 44.0^b % | ND (not detected (integration peak area <1.0%)) | ND (not detected (integration peak area <1.0%)) | 1.1^b % | continued to strongly impair elongation | restricted elongation products to 31 nucleotides in length | effect on chain elongation in the presence of native dTTP [4]: caused a reduction in full-length product and an increase in shorter products at the highest concentration

Row | Structure (SMILES) | IC50 [1] | IC90 [1] | % 2′-F product ([2]; F only) | % Native product ([2]; Native only (no 2′-F-NTP)) | % Native product ([2]; Native:F ratio 1:1) | % Native product ([2]; Native:F ratio 1:10) | % 2′-F product ([2]; Native:F ratio 1:100) | % Native product ([2]; Native:F ratio 1:100) | % 2′-F product ([3]; F only) | % Native product ([3]; Native only (no 2′-F-NTP)) | % Native product ([3]; Native:F ratio 1:1) | % Native product ([3]; Native:F ratio 1:10) | % Native product ([3]; Native:F ratio 1:100) | % 2′-F product ([2]; Native:F ratio 1:1) | % 2′-F product ([2]; Native:F ratio 1:10) | % 2′-F product ([3]; Native:F ratio 1:1) | % 2′-F product ([3]; Native:F ratio 1:10) | % 2′-F product ([3]; Native:F ratio 1:100) | chain elongation with analog in excess over dTTP [4] | chain elongation with analog substituted for dTTP [4] | also measured
5 | Nc1ccn([C@@H]2O[C@H](COP(=O)(O)OP(=O)(O)OP(=O)(O)O)[C@@H](O)[C@H]2F)c(=O)n1 [2′-F-CTP] | > 200 µM | > 200 µM | 94.0^a % | 97.3^a % | 96.2^a % | 90.6^b % | 30.9^b % | 64.5^b % | 58.7^a % | 48.8^a % | 39.3^a % | 43.7^a % | 37.0^b % | ND (not detected (integration peak area <1.0%)) | 4.4^b % | ND (not detected (integration peak area <1.0%)) | ND (not detected (integration peak area <1.0%)) | 9.1^b % | – | – | –
